Data on three compounds can be found in ChEMBL document CHEMBL2311322, “On scaffold hopping: challenges in the discovery of sulfated small molecules as mimetics of glycosaminoglycans” (Bioorg Med Chem Lett, 2013).

Experiment [1] concerns the target Coagulation factor X (Homo sapiens) (UniProt P00742). In words: Inhibition of human coagulation factor 10a using spectrozyme F10a as substrate at 365 uM after 10 mins by spectrophotometric analysis. A digest of the protocol:
(§1)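 Chromogenic substrate hydrolysis screen against each coagulation protease (VIIa, IXa, Xa, XIa, XIIa), each with its appropriate substrate. Inhibitor was tested at a single concentration of 365 μM. Fractional residual activity was taken as the ratio of initial hydrolysis rates with and without inhibitor, read spectrophotometrically.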

Experiment [2] concerns the target T1, Coagulation factor XII (Homo sapiens) (UniProt P00748).
T1 sequence (whole entry): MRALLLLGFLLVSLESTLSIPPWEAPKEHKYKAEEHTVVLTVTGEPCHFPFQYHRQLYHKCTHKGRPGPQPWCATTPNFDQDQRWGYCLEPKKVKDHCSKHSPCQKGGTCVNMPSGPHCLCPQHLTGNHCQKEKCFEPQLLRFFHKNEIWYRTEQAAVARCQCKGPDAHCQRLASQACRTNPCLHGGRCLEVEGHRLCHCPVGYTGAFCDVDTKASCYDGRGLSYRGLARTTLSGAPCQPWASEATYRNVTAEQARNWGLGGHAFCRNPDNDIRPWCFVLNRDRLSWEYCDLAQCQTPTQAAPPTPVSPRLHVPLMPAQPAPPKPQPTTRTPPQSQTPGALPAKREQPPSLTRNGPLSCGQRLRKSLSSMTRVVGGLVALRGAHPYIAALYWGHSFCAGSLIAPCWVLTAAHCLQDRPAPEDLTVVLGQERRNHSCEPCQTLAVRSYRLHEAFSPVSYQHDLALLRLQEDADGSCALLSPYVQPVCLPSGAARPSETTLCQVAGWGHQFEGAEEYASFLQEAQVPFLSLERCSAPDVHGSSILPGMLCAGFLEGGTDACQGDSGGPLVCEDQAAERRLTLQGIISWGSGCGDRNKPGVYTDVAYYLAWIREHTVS
In words: Inhibition of human coagulation factor 12a using spectrozyme F12a as substrate at 365 uM after 10 mins by spectrophotometric analysis. The gist of the method: as §1

For experiment [3], the target named is Prothrombin (Homo sapiens, UniProt P00734). Kind of experiment: Inhibition of human alpha thrombin using spectrozyme TH as substrate. A digest of the protocol: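 Chromogenic assay: initial rate of Spectrozyme TH hydrolysis read spectrophotometrically at pH 7.4 and 25 °C across a range of inhibitor concentrations. Fractional loss of initial rate plotted against log concentration and fitted to a logistic dose–response equation to give IC50.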

Experiment [4] deals with T2, Coagulation factor VII (Homo sapiens) (UniProt P08709).
T2 sequence (whole entry): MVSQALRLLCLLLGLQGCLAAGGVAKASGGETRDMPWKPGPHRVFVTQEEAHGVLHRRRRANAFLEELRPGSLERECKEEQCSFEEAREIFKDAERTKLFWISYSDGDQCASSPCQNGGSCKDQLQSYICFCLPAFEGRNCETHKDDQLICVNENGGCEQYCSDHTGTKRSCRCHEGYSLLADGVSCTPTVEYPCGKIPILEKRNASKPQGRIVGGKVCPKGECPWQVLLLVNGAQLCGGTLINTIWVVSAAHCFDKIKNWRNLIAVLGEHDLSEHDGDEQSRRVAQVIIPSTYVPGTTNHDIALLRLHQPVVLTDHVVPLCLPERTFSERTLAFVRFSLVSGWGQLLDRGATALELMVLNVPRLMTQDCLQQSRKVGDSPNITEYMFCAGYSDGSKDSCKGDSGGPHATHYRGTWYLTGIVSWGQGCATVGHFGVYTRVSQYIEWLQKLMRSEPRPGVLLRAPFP
Kind of experiment: Inhibition of human coagulation factor 7a using spectrozyme 7a as substrate at 365 uM after 10 mins by spectrophotometric analysis. The gist of the method: as §1

Experiment [5] deals with Coagulation factor XI (Homo sapiens) (UniProt P03951). In words: Inhibition of human coagulation factor 11a at 365 uM after 10 mins by spectrophotometric analysis. A digest of the protocol: as §1
Experiment [6] relates to Plasma. Kind of experiment: Anticoagulant activity in human plasma assessed as inhibition of Cacl2-induced coagulation after 4 mins by fibrometric analysis. Type of experiment: functional. The gist of the method:
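Human plasma clotting times were read on a fibrometer in both prothrombin time (PT) and activated partial thromboplastin time (APTT) formats, across a range of inhibitor concentrations. Trend lines of clotting time versus concentration gave the concentration needed to double clotting time (2×PT, 2×APTT).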

Experiment [7] concerns the target Coagulation factor IX (Homo sapiens) (UniProt P00740). In words: Inhibition of human coagulation factor 9a using spectrozyme F9a as substrate at 365 uM after 10 mins by spectrophotometric analysis. The gist of the method: as §1
Experiment [8] concerns Human alphaherpesvirus 1. Kind of experiment: Binding affinity to Herpes simplex virus 1 recombinant Lys25-His332-truncated His6-tagged glycoprotein D expressed in Escherichia coli measured after 3 hrs by affinity co-electrophoretic analysis.

Molecules are shown by their SMILES. Activity calls are given as the source filed them. No cut-off for these calls is given here. Some results are limits rather than exact numbers.

Sequence of Coagulation factor IX (Homo sapiens) (P00740 47-191 limits assumed): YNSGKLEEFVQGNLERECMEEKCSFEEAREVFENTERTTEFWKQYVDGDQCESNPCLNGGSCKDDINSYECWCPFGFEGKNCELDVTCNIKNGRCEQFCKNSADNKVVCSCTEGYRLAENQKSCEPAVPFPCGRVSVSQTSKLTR
Sequence of Coagulation factor IX (Homo sapiens) (P00740 227-461 limits assumed): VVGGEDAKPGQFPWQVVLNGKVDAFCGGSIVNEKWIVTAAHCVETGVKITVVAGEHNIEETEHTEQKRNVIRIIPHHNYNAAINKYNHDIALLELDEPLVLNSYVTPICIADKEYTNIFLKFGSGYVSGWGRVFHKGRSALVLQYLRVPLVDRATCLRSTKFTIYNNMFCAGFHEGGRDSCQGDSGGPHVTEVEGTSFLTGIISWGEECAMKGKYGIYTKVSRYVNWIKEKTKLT
Sequence of Coagulation factor XI (Homo sapiens) (P03951 19-387 limits assumed): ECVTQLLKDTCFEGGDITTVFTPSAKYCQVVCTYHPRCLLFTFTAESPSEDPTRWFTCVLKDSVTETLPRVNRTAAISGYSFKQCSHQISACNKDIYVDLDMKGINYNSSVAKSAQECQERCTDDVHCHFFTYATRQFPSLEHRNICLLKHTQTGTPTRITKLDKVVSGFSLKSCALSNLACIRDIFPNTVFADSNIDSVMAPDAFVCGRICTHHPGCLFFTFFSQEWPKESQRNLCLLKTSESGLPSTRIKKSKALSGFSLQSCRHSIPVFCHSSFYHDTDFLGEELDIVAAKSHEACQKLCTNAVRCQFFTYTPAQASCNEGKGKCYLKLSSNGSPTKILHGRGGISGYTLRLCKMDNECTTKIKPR
Sequence of Coagulation factor XI (Homo sapiens) (P03951 388-625 limits assumed): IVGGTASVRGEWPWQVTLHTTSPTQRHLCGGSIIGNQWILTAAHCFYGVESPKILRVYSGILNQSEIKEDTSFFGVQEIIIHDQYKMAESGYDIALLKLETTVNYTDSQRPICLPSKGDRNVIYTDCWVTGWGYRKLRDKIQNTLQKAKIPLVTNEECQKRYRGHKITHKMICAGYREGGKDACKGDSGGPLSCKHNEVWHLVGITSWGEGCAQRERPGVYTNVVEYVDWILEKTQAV
Sequence of Coagulation factor X (Homo sapiens) (P00742 41-179 limits assumed): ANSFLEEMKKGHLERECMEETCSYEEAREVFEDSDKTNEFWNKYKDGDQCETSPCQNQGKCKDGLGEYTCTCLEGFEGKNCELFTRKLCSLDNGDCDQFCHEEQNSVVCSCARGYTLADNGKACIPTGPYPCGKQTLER
Sequence of Coagulation factor X (Homo sapiens) (P00742 235-488 limits assumed): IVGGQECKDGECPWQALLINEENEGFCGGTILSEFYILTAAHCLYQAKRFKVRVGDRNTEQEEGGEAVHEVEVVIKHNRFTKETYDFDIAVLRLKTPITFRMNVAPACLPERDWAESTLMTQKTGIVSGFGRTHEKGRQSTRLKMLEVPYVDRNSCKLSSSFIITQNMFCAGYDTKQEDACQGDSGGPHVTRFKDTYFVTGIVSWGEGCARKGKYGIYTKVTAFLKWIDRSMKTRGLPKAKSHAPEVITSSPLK

Take `N#Cc1c(SCC(=O)c2cccc(OS(=O)(=O)O)c2OS(=O)(=O)O)nc([N+](=O)[O-])c(C#N)c1-c1ccc(OCc2ccccc2)cc1`: the inhibition in experiment [1], in experiment [2], in experiment [4] and in experiment [7] was more than 20% each time. This compound showed a half-inhibitory concentration (IC50) in experiment [3] of 65.9 µM. In addition, in experiment [5], the inhibition result was “Active”. Besides, in experiment [6], the 2PT stood at 606 µM. Moreover, the 2aPTT in experiment [6] was 550 µM.
`O=C(Nc1ccc(OS(=O)(=O)O)cc1)c1cccc(N2C(=O)c3ccc(C(=O)Nc4ccc(OS(=O)(=O)O)cc4)cc3C2=O)c1`: the inhibition in experiment [1], in experiment [2], in experiment [4] and in experiment [7] was more than 20% each time. This compound also returned an IC50 in experiment [3] of 286 µM. In addition, in experiment [5], the inhibition entry is “inactive”.
`O=C(O)C1=C[C@H](O)[C@@H](OS(=O)(=O)O)[C@@H](O[C@H]2[C@H](O)[C@@H](NS(=O)(=O)O)[C@@H](O[C@H]3[C@H](O)[C@@H](OS(=O)(=O)O)[C@@H](O[C@H]4[C@H](O)[C@@H](NS(=O)(=O)O)[C@@H](O[C@H]5[C@H](O)[C@@H](OS(=O)(=O)O)[C@@H](O[C@H]6[C@H](OS(=O)(=O)O)[C@@H](NS(=O)(=O)O)[C@@H](O[C@H]7[C@H](O)[C@@H](OS(=O)(=O)O)[C@@H](O[C@H]8[C@H](O)[C@@H](NS(=O)(=O)O)[C@@H](O)O[C@@H]8COS(=O)(=O)O)O[C@H]7C(=O)O)O[C@@H]6COS(=O)(=O)O)O[C@H]5C(=O)O)O[C@@H]4COS(=O)(=O)O)O[C@H]3C(=O)O)O[C@@H]2COS(=O)(=O)O)O1`: the Activity in experiment [8] is 19 µM.
